Measured values taken from ChEMBL document CHEMBL2331355, “Synthesis, structure activity relationship and mode of action of 3-substitutedphenyl-1-(2,2,8,8-tetramethyl-3,4,9,10-tetrahydro-2H,8H-pyrano[2,3-f]chromen-6-yl)-propenones as novel anticancer agents in human leukaemia HL-60 cells” (Eur J Med Chem, 2013).
Active and inactive are the calls of the source. The rule behind the calls is not given here.

What was measured:
Caco-2 [1] = test: Growth inhibition of human Caco2 cells at 30 uM after 48 hrs by MTT assay; assay type: functional, cell-based
Summary of the method: (§1)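 Single-concentration MTT screen at 50 µM over 48 h in 96-well plates. Compounds giving >50% inhibition were rescreened at 30 µM. OD read at 570 nm, reference 620 nm. Result expressed as % growth inhibition versus untreated control. Mitomycin C, adriamycin or 5-fluorouracil used as positive controls. Mean ± SD of three independent experiments.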

HL-60 [2] = test: Cell cycle arrest in human HL60 cells assessed as accumulation of G0/G1 phase cells at 15 uM after 24 hrs by PI staining-based flow cytometric analysis (reference value: 48%); assay type: functional
Caco-2 [3] = test: Growth inhibition of human Caco2 cells at 50 uM after 48 hrs by MTT assay; assay type: functional; conditions: Caco-2, 48 h, read-out: GI; summary of the method: as §1
HL-60 [4] = test: Induction of apoptosis in human HL60 cells assessed as nuclear condensation after 24 hrs by Hoechst 33258 staining; assay type: functional, cell-based
Summary of the method: (§2)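 HL-60 cells (1 × 10⁶/2 ml) treated 24 h at 15 and 20 µM, pelleted at 300 g and washed. Stained with Hoechst 33258, then examined under an inverted fluorescence microscope (10×, UV excitation) for nuclear condensation, blebbing and apoptotic bodies.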

HL-60 [5] = test: Induction of apoptosis in human HL60 cells assessed as nuclear blebbing after 24 hrs by Hoechst 33258 staining; assay type: functional, cell-based; summary of the method: as §2
Caco-2 [6] = test: Cytotoxicity against human Caco2 cells after 48 hrs by MTT assay; assay type: functional, cell-based; conditions: Caco-2, 48 h
Summary of the method: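 MTT assay in 96-well plates, 48 h exposure across 1–100 µM. OD read at 570 nm against a 620 nm reference. Untreated control OD taken as 100% viability. IC50 derived from the concentration–response curves. Mean ± SD, n = 8 wells, from three independent experiments.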

PC-3 = test: Growth inhibition of human PC3 cells at 50 uM after 48 hrs by MTT assay; assay type: functional; conditions: PC-3, 48 h, read-out: GI; summary of the method: as §1
HL-60 [7] = test: Cell cycle arrest in human HL60 cells assessed as accumulation of G0/G1 phase cells at 10 uM after 24 hrs by PI staining-based flow cytometric analysis (reference value: 48%); assay type: functional
HL-60 [8] = test: Cell cycle arrest in human HL60 cells assessed as accumulation of G0/G1 phase cells after 24 hrs by PI staining-based flow cytometric analysis; assay type: functional
HL-60 [9] = test: Induction of apoptosis in human HL60 cells at 5 uM after 24 hrs by PI-staining based flow cytometric analysis (reference value: 0.7 %); assay type: functional
HL-60 [10] = test: Induction of apoptosis in human HL60 cells assessed as apoptotic bodies at 20 uM after 24 hrs by Hoechst 33258 staining; assay type: functional, cell-based; summary of the method: as §2

Compound | growth inhibition (GI) (Caco-2 [1]) | Activity (HL-60 [2]) [%] | inhibition of growth at 50 µM (Caco-2 [3]) [%] | Activity (HL-60 [4]) | Activity (HL-60 [5]) | IC50 (Caco-2 [6]) [µM] | inhibition of growth at 50 µM (PC-3) [%] | Activity (HL-60 [7]) [%] | Activity (HL-60 [8]) | Activity (HL-60 [9]) [%] | Activity (HL-60 [10])
CC1(C)CCc2cc(C(=O)/C=C/c3cccc([N+](=O)[O-])c3)c3c(c2O1)CCC(C)(C)O3 | Active | 71 | 93 | Dose-dependent effect | Dose-dependent effect | 16 | 72 | 54 | Dose-dependent effect | 3 | Active
CC1(C)CCc2cc(C(=O)/C=C/c3ccc([N+](=O)[O-])cc3)c3c(c2O1)CCC(C)(C)O3 | Active | 53 | 73 | Dose-dependent effect | Dose-dependent effect | 28 | 61 | 52 | Dose-dependent effect | 3 | Active
